Test results as given in ChEMBL document CHEMBL1137781, “Synthesis and preclinical evaluation of novel PET probes for P-glycoprotein function and expression” (J Med Chem, 2009).

How the values were obtained:
Conditions in all cases: in vivo
Spleen [1] = test: Biodistribution in Wistar rat spleen at 40+/-4 MBq, iv after 80 mins; format: ADME, organism-based
[2] = Biodistribution in Wistar rat trachea at 40+/-4 MBq, iv after 80 mins; format: ADME, organism-based
[3] = Biodistribution in 50 mg/kg cyclosporin A pretreated Wistar rat amygdala at 27+/-2 MBq, iv after 80 mins; format: ADME, organism-based; parameters: dose 50 mg/kg, route intravenous
Procedure, shortened: (§1)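 Male Wistar rats pretreated via tail vein with saline or cyclosporin A (50 mg/kg, commercial solution), then given the [11C] tracer via penile vein. After microPET scanning the anesthetized rats were killed. Tissues were excised and weighed, and blood was centrifuged into plasma and cells. γ counting with decay correction. Results as SUV (tissue MBq/g × body weight/injected dose).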

[4] = Biodistribution in 50 mg/kg cyclosporin A pretreated Wistar rat bulbus olfactorius at 27+/-2 MBq, iv after 80 mins; format: ADME, organism-based, Olfactory bulb; parameters: dose 50 mg/kg, route intravenous; procedure, shortened: as §1
Cerebellum = test: Biodistribution in 50 mg/kg cyclosporin A pretreated Wistar rat cerebellum at 27+/-2 MBq, iv after 80 mins; format: ADME, organism-based; parameters: dose 50 mg/kg, route intravenous; procedure, shortened: as §1
[5] = Biodistribution in 50 mg/kg cyclosporin A pretreated Wistar rat cingulate cortex at 27+/-2 MBq, iv after 80 mins; format: ADME, organism-based; parameters: dose 50 mg/kg, route intravenous; procedure, shortened: as §1
[6] = Biodistribution in 50 mg/kg cyclosporin A pretreated Wistar rat entorhinal cortex at 27+/-2 MBq, iv after 80 mins; format: ADME, organism-based; parameters: dose 50 mg/kg, route intravenous; procedure, shortened: as §1
[7] = Biodistribution in 50 mg/kg cyclosporin A pretreated Wistar rat frontal cortex at 27+/-2 MBq, iv after 80 mins; format: ADME, organism-based; parameters: dose 50 mg/kg, route intravenous
Hippocampus = test: Biodistribution in 50 mg/kg cyclosporin A pretreated Wistar rat hippocampus at 27+/-2 MBq, iv after 80 mins; format: ADME, organism-based; parameters: dose 50 mg/kg, route intravenous
[8] = Biodistribution in 50 mg/kg cyclosporin A pretreated Wistar rat medulla at 27+/-2 MBq, iv after 80 mins; format: ADME, organism-based, Medulla of organ; parameters: dose 50 mg/kg, route intravenous
[9] = Biodistribution in 50 mg/kg cyclosporin A pretreated Wistar rat parietal/temporal/occipital cortex at 27+/-2 MBq, iv after 80 mins; format: ADME, organism-based; parameters: dose 50 mg/kg, route intravenous
Pons = test: Biodistribution in 50 mg/kg cyclosporin A pretreated Wistar rat pons at 27+/-2 MBq, iv after 80 mins; format: ADME, organism-based; parameters: dose 50 mg/kg, route intravenous
Striatum = test: Biodistribution in 50 mg/kg cyclosporin A pretreated Wistar rat striatum at 27+/-2 MBq, iv after 80 mins; format: ADME, organism-based; parameters: dose 50 mg/kg, route intravenous
Bone = test: Biodistribution in 50 mg/kg cyclosporin A pretreated Wistar rat bone at 27+/-2 MBq, iv after 80 mins; format: ADME, organism-based, Bone element; parameters: dose 50 mg/kg, route intravenous; procedure, shortened: as §1
Colon = test: Biodistribution in 50 mg/kg cyclosporin A pretreated Wistar rat colon at 27+/-2 MBq, iv after 80 mins; format: ADME, organism-based; parameters: dose 50 mg/kg, route intravenous; procedure, shortened: as §1
Duodenum = test: Biodistribution in 50 mg/kg cyclosporin A pretreated Wistar rat duodenum at 27+/-2 MBq, iv after 80 mins; format: ADME, organism-based; parameters: dose 50 mg/kg, route intravenous; procedure, shortened: as §1
[10] = Biodistribution in 50 mg/kg cyclosporin A pretreated Wistar rat fat at 27+/-2 MBq, iv after 80 mins; format: ADME, organism-based, Adipose tissue; parameters: dose 50 mg/kg, route intravenous; procedure, shortened: as §1
Heart = test: Biodistribution in 50 mg/kg cyclosporin A pretreated Wistar rat heart at 27+/-2 MBq, iv after 80 mins; format: ADME, organism-based; parameters: dose 50 mg/kg, route intravenous
Ileum = test: Biodistribution in 50 mg/kg cyclosporin A pretreated Wistar rat ileum at 27+/-2 MBq, iv after 80 mins; format: ADME, organism-based; parameters: dose 50 mg/kg, route intravenous
Kidney = test: Biodistribution in 50 mg/kg cyclosporin A pretreated Wistar rat kidney at 27+/-2 MBq, iv after 80 mins; format: ADME, organism-based; parameters: dose 50 mg/kg, route intravenous
Liver = test: Biodistribution in 50 mg/kg cyclosporin A pretreated Wistar rat liver at 27+/-2 MBq, iv after 80 mins; format: ADME, organism-based; parameters: dose 50 mg/kg, route intravenous
Lung = test: Biodistribution in 50 mg/kg cyclosporin A pretreated Wistar rat lung at 27+/-2 MBq, iv after 80 mins; format: ADME, organism-based; parameters: dose 50 mg/kg, route intravenous
Muscle tissue = test: Biodistribution in 50 mg/kg cyclosporin A pretreated Wistar rat muscle at 27+/-2 MBq, iv after 80 mins; format: ADME, organism-based; parameters: dose 50 mg/kg, route intravenous
Pancreas = test: Biodistribution in 50 mg/kg cyclosporin A pretreated Wistar rat pancreas at 27+/-2 MBq, iv after 80 mins; format: ADME, organism-based; parameters: dose 50 mg/kg, route intravenous
Plasma = test: Biodistribution in 50 mg/kg cyclosporin A pretreated Wistar rat plasma at 27+/-2 MBq, iv after 80 mins; format: ADME, organism-based; parameters: dose 50 mg/kg, route intravenous
[11] = Biodistribution in 50 mg/kg cyclosporin A pretreated Wistar rat red blood cells at 27+/-2 MBq, iv after 80 mins; format: ADME, organism-based, Erythrocyte; parameters: dose 50 mg/kg, route intravenous
Spleen [12] = test: Biodistribution in 50 mg/kg cyclosporin A pretreated Wistar rat spleen at 27+/-2 MBq, iv after 80 mins; format: ADME, organism-based; parameters: dose 50 mg/kg, route intravenous
[13] = Biodistribution in 50 mg/kg cyclosporin A pretreated Wistar rat trachea at 27+/-2 MBq, iv after 80 mins; format: ADME, organism-based; parameters: dose 50 mg/kg, route intravenous

SUV (Spleen [1]): 1.64
SUV [2]: 0.78
SUV [3]: 1.07
SUV [4]: 0.84
SUV (Cerebellum): 0.99
SUV [5]: 0.88
SUV [6]: 1.23
SUV [7]: 1.06
SUV (Hippocampus): 0.86
SUV [8]: 1.14
SUV [9]: 1.04
SUV (Pons): 1.28
SUV (Striatum): 0.87
SUV (Bone): 0.26
SUV (Colon): 1.81
SUV (Duodenum): 2.58
SUV [10]: 0.31
SUV (Heart): 0.34
SUV (Ileum): 1.1
SUV (Kidney): 1.47
SUV (Liver): 2.67
SUV (Lung): 0.98
SUV (Muscle tissue): 0.26
SUV (Pancreas): 2.91
SUV (Plasma): 0.32
SUV [11]: 0.16
SUV (Spleen [12]): 1.73
SUV [13]: 0.74
Compound: COc1cc2c(cc1OC)CN(CCCC1CCCc3c(O[11CH3])cccc31)CC2 (stereo not drawn)
